Shown are actives, neighbours in structure and some others; about 2.9% of the full set was active somewhere.
AI-2 QS mod = modulates the Vibrio harveyi AI-2 quorum sensing system; AID 2094; activity change, % at 7.5 µM; Vibrio harveyi JMH597 AI-2 luminescence/OD600 ratio, 9 h; hits give low values; strain lacks LuxN and CqsS sensors; 0 = neutral-control median; 300,000 tested, 0.4% active; in the data active means activity change below about -75%, passing the limit was not always enough; inconclusive means no clear call, values can overlap the other calls;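 further: luminescence divided by OD600 gain over 9 h not by final OD600 alone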
RanGTP-Impb inh = disruptors of Ran-importin-beta complex formation – biochemical, FRET, CFP-Ran, YFP-importin-beta, homogeneous, primary screen; cell-free CFP-Ran/YFP-importin-beta FRET ratio; inhibition, % (no concentration beside the values); 300,000 tested, 1.1% active; AID 2216;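 active means more than half of the replicate wells show a fall in the fluorescence ratio signal beyond about 16%, limit read from the data, passing the limit was not always enough; inconclusive means exactly half of the replicate wells pass the set limit; inactive means fewer than half of replicates pass the limit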;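 further: 0% = DMSO wells and 100% = Ran loaded with GDP instead of GTP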
Wee1 degr inh = blocks degradation of human Wee1 kinase. reporter increase, % at 5 µM. AID 1321. HeLa Luc-Wee1K328M stability, luciferase luminescence; 100% = proteasome inhibitor MG132 effect. 220,000 tested, 1.2% active. P30291;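 active means activation above the mean of all tested compounds plus 3 SD, set per screening run, cut at about 8.8% in these data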;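 further: cells exposed to compound for 20 h before luminescence read; 0% = DMSO alone and 100% = MG132 at 30 µM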
Target sequence (P30291 whole entry K328M): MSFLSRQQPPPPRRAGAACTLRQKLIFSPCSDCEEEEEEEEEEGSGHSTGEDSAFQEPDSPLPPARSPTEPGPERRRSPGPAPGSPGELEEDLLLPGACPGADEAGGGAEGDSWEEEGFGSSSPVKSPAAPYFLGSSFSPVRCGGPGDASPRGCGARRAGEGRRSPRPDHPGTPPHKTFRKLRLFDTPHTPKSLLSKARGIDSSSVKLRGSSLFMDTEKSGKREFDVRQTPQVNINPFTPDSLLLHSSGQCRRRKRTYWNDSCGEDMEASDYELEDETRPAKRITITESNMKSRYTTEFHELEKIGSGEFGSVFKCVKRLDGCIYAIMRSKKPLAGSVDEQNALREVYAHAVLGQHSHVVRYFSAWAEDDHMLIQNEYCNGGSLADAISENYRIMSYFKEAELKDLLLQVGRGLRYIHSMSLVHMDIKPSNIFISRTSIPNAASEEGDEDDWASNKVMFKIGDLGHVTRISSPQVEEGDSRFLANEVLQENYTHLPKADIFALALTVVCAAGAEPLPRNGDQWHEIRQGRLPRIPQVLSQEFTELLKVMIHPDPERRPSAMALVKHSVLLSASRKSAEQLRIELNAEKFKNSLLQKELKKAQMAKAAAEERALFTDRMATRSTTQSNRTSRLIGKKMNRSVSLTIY
Runt-CBFb FRET = blocks binding of human RUNX1 Runt domain to CBFb | Cerulean-Runt/Venus-CBFb FRET ratio 530/480, 1 h | inhibition, % at 20 µM | 220,000 tested, 0.46% active | AID 1496;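 active means inhibition over about 50% at 20 µM in the single-dose screen, limit read from the data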;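 further: 0% = DMSO wells and 100% = excess unlabeled CBFb competitor control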
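Measured by: fluorescence energy transfer, 422 nm excitation, 530/480 nm emission; test system: Cerulean-tagged RUNX1 Runt domain (FRET donor) fusion protein; buffer or medium: Tris pH 7.5 buffer with BSA; compound: one dose, 20 µM compound, 1% DMSO; times: two 1 h room-temperature incubations shielded from light; benchmarks: unlabeled CBFb 5 µM, positive control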
Runt-SMMHC FRET = blocks binding of human RUNX1 Runt domain to CBFb-SMMHC. Q01196+Q13951. 220,000 tested, 0.74% active. Cerulean-Runt/Venus-CBFb-SMMHC FRET ratio 530/480, 1 h. inhibition, % at 20 µM;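 active means mean inhibition across duplicate retests at 20 µM reaching about 50%, limit read from the data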;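 further: 0% = DMSO wells and 100% = wells with excess untagged CBFb-SMMHC; inhibitors lower the FRET ratio by blocking Runt binding to CBFb-SMMHC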
KLK7 zymogen act = activators of human kallikrein-7 zymogen | P49862 | purified proKLK7, EDANS-DABCYL substrate fluorescence; 100% is mature enzyme control, 0% vehicle | activation, % at 7 µM | 370,000 tested, 0.9% active | AID 652039;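 active means activation above the mean of all tested compounds plus 3 SD, computed per campaign excluding outliers beyond control limits, cut at about 13% in these data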
Numbers without * were called inactive; ? = inconclusive; / = no result shown.

SMILES	AI-2 QS mod	RanGTP-Impb inh	Wee1 degr inh	Runt-CBFb FRET	Runt-SMMHC FRET	KLK7 zymogen act
C[C@@H]1Cc2cc(O)cc(O)c2C(=O)O1	/	/	/	/	/	-0.1
CCOC(=O)c1c(NC(=O)CSc2nnc(-c3c[nH]c4ccccc34)n2CCOC)sc2c1CCCC2	21.8	-5.6	-1.9	0.2	-3.9	0.9
CC(C)c1ccc(NC(=O)c2ccccc2NC(=O)C2CCCCC2C(=O)O)cc1 (configuration not stated)	-4.3	4.0	/	/	/	0.2
O=C(c1ccc(Cl)cc1[N+](=O)[O-])N1CCN(c2ccccn2)CC1	12.5	-4.3	9.3*	0.4	-1.9	-0.7
COc1ccc(-c2nn(C)c(=O)[nH]2)cc1	17.0	3.3	10.6*	2.1	1.4	0.0
CCSc1nc(N2CCOCC2)c2c(c1C#N)CC(C)(C)N(C)C2	20.2	-3.1	0.9	95.2*	90.8*	3.7
Nc1ccccc1Oc1ccc2ccccc2c1	15.1	-3.9	-2.0	2.0	-6.3	-0.1
Cn1ncc(N=Cc2c(O)ccc3ccccc23)c1C(=O)N1CCOCC1	14.6	5.6	-2.2	/	/	-0.7
O=C(NCCOc1ccccc1)c1cc(C(=O)NCCOc2ccccc2)cc([N+](=O)[O-])c1	-97.2*	3.7	-3.6	0.3	-0.1	0.9
O=C(COC(=O)c1ccc(O)cc1O)Nc1ccc(Cl)cn1	-82.9*	-2.9	/	/	/	-0.3
O=C(Nc1ccccc1F)c1ccc([N+](=O)[O-])s1	-115.2*	1.2	0.4	-1.2	-1.8	0.1
CCOC(=O)C1CCN(c2cc3c(cc2NC(=O)c2ccccc2Br)n(C)c(=O)n3C)CC1	21.2	-37.8	/	/	/	2.7
O=c1[nH]c2ccccc2c(O)c1-[n+]1ccccc1	19.5	-0.7	-1.3	20.1	2.8	-0.6
CNc1c2cccc(C)c2nc2c(C(=O)NCCN(C)C)cccc12	/	/	/	/	/	7.6
COc1cc(OC)c(C2=NOC(C(=O)NCc3cccs3)C2)cc1Cl (configuration not stated)	23.8	1.5	9.6*	-1.0	-0.4	0.6
O=c1c(O)c(-c2cccs2)oc2ccc(Cl)cc12	31.9	18.3*	-1.3	6.7	57.5*	-7.5
CC(Sc1nnc(-c2cccs2)n1Cc1ccccc1)C(=O)NCc1ccc2c(c1)OCO2 (configuration not stated)	41.8	-1.7	10.4*	1.3	0.0	0.3
O=C(COC(=O)COc1ccccc1)Nc1ncc([N+](=O)[O-])s1	/	/	/	/	/	-0.3
CC(C)=CCN1CCN(Cc2cnc(-c3ccccc3)s2)CC1CCO (configuration not stated)	-8.8	1.8	-0.6	-0.9	0.0	-0.6
Cc1ccc(S(=O)(=O)Nc2ccc3c(c2)ncn3C(C)(C)C)cc1	7.0	2.7	-2.5	-1.8	1.4	-0.4
O=[N+]([O-])c1ccc(O)c(-c2cc(C(F)(F)F)nc(-c3ccccc3)n2)c1	61.1	4.2	/	/	/	-0.6
N#Cc1c(NC(=O)c2ccc(Br)o2)n(-c2ccccc2)c2nc3ccccc3nc12	6.7	162.3*	1.2	37.5	81.0*	10.7
N#Cc1ccc(OCCCN2CCC(C(O)(c3ccccc3)c3ccccc3)CC2)cc1	/	/	/	/	/	1.2
C/C=C/C=C/[C@H]1Cc2cc(O)cc(O)c2O1	2.7	22.0*	/	3.9	-22.4	/
O=c1[nH]cc(NCCc2ccccc2)c(=O)[nH]1	33.2	43.2*	-2.2	8.6	16.5	0.7
CC1(C(=O)NS(=O)(=O)c2ccccc2)CCN1C(=O)CCc1ccccc1 (configuration not stated)	/	/	/	/	/	-0.6
CC(C)(C)C(=O)Nc1sc2c(c1C#N)CCN(Cc1ccccc1)C2	11.8	149.7*	/	/	/	-2.7
CCN1CCN(C(c2cccs2)C(C)NS(=O)(=O)c2ccc(C)cc2)CC1 (configuration not stated)	13.9	-0.2	-0.9	-0.6	-1.8	0.5
Cc1cc(C)cc(-n2ncc3c2CCCC3NC(=O)CN2CCCCC2=O)c1 (configuration not stated)	11.8	1.2	/	/	/	-0.8
